Reference: ChEMBL document CHEMBL3232978, “Efficient synthesis of novel glutamate homologues and investigation of their affinity and selectivity profile at ionotropic glutamate receptors” (Bioorg Med Chem Lett, 2014)

How the values were obtained:
[1] = molecular target: Glutamate receptor ionotropic, AMPA (Rattus norvegicus) (UniProt P19491+P19492+P19493+P19490); experiment: Displacement of [3H]AMPA from AMPA receptor in Sprague-Dawley rat brain cortical synaptic membranes at 100 uM after 1 hr by liquid scintillation counting
Summary of the method: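 In rat cortical membrane binding, test compounds were applied at a single concentration of 100 µM. Percent displacement of bound [3H]AMPA (AMPA sites) or [3H]KA (kainate sites) was recorded.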

[2] = system: kainate receptor (Rattus norvegicus); experiment: Displacement of [3H]KAIN from kainate receptor in Sprague-Dawley rat brain cortical synaptic membranes at 100 uM after 1 hr by liquid scintillation counting
Glutamate NMDA receptor [3] = experiment: Displacement of [3H]CGP39653 from NMDA receptor in Sprague-Dawley rat brain cortical synaptic membranes after 1 hr by liquid scintillation counting v
Summary of the method: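 Competition binding on rat cortical membranes, with [3H]CGP39653 labelling NMDA receptor sites. Ki values were derived and expressed as mean pKi ± SEM from three independent experiments. Hill coefficients were also determined.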

[4] = molecular target: kainate receptor (Rattus norvegicus); experiment: Displacement of [3H]KAIN from kainate receptor in Sprague-Dawley rat brain cortical synaptic membranes after 1 hr by liquid scintillation counting
[5] = molecular target: Glutamate receptor ionotropic, AMPA (Rattus norvegicus, UniProt P19490+P19491+P19492+P19493); experiment: Displacement of [3H]AMPA from AMPA receptor in Sprague-Dawley rat brain cortical synaptic membranes after 1 hr by liquid scintillation counting
Summary of the method: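 Radioligand displacement in rat cortical membranes: [3H]AMPA labelled AMPA receptors and [3H]KA labelled kainate receptors. Results are reported as IC50 for displacement of the radioligand.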

Glutamate NMDA receptor [6] = experiment: Displacement of [3H]CPP from NMDA receptor in Sprague-Dawley rat brain cortical synaptic membranes after 1 hr by liquid scintillation counting v

Structure (SMILES) | inhibition [1] | inhibition [2] | Ki (Glutamate NMDA receptor [3]) | IC50 [4] | IC50 [5] | Ki (Glutamate NMDA receptor [6])
N[C@H](CCCc1cscc1C(=O)O)C(=O)O | 5% | 5% | 14 µM | > 100 µM | > 100 µM | 
N[C@H](CCCc1ccccc1C(=O)O)C(=O)O | 5% | 5% | 32 µM | > 100 µM | > 100 µM | 
N[C@H](C/C=C/c1ccccc1C(=O)O)C(=O)O | 5% | 5% | > 100 µM | > 100 µM | > 100 µM | 
N[C@H](CCCC(=O)O)C(=O)O |  |  |  |  |  | 13 µM
N[C@H](C/C=C/c1cscc1C(=O)O)C(=O)O | 5% | 5% | 52 µM | > 100 µM | > 100 µM | 
